# CAL PDZ FP-1 = untagged CAL PDZ binding inhibitors, primary screen, biochemical, fluorescence polarization, HTS. Golgi-associated PDZ and coiled-coil motif-containing protein (Homo sapiens), Q9HD26. inhibition, % at 24.9 µM. purified CAL PDZ, TMR-peptide fluorescence polarization, 1 h. 300,000 compounds, 0.92% hits;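 active means mean inhibition of at least 30% with at least half of replicates also reaching 30%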
# CAL PDZ FP-2 = CAL PDZ peptide-binding inhibitors, primary screen, biochemical, fluorescence polarization, Cer-tagged CAL PDZ, HTS | Golgi-associated PDZ and coiled-coil motif-containing protein (Homo sapiens), Q9HD26 | purified CAL PDZ, TMR-peptide fluorescence polarization, 1 h | inhibition, % at 20 µM | 330,000 compounds, 0.02% hits;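 active means highest replicate inhibition of at least 40%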
#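 material = purified tagged CAL PDZ domain construct (CerCALP) | buffer or medium = sodium phosphate/NaCl buffer pH 7.4 with TCEP, IgG, Thesit | reagent = TMR-labelled reporter peptide T*-PRC34 bound in PDZ groove | incubation = 1 h room-temperature incubation prior to read | measured by = fluorescence polarization (mP) | evaluation = percent inhibition from loss of millipolarization | control set = unlabelled peptide and DMSO controls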
# ERp5 block = inhibitors of ERp5-driven insulin aggregation, primary screen, biochemical, turbidity, absorbance 650 nm, single point; 350,000 compounds, 0.05% hits; 90 min; inhibition, % at 9.99 µM; Protein disulfide-isomerase A6 (Homo sapiens), Q15084;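 active means mean replicate inhibition above about 25%, with every replicate also reaching it, limit read from the data, passing the limit was not always enough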
# ERAP1 HTS inh = human ERAP1 aminopeptidase inhibitors, primary screen, biochemical, single point, plate reader; Endoplasmic reticulum aminopeptidase 1 (Homo sapiens), Q9NZ08; recombinant ERAP1, Leu-AMC fluorescence, 60 min; inhibition, % at 10.7 µM; 340,000 compounds, 0.15% hits; AID 652197, 2013;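 active means mean replicate inhibition of at least 30%, or all replicates individually reaching that 30% level; inactive means mean below 30% and not every replicate reaching it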
# Rin1-Abl PPI inh = inhibitors of Rin1-Abl protein binding, primary screen, biochemical, TR-FRET | inhibition, % at 7.35 µM | AID 588664, 2011 | 360,000 compounds, 0.4% hits; in the data active means inhibition above about 5%, passing the limit was not always enough
# PDI turbidity = inhibitors of human PDI, primary screen, biochemical, turbidity, single point, plate reader. PDI insulin aggregation turbidity, A650, 90 min. inhibition, % at 10 µM. 350,000 compounds, 0.052% hits. AID 588391, 2011;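 active means mean inhibition across replicates of 30% or more, whatever share of single replicates reach that level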
# Target sequence (P07237 whole entry, looked up): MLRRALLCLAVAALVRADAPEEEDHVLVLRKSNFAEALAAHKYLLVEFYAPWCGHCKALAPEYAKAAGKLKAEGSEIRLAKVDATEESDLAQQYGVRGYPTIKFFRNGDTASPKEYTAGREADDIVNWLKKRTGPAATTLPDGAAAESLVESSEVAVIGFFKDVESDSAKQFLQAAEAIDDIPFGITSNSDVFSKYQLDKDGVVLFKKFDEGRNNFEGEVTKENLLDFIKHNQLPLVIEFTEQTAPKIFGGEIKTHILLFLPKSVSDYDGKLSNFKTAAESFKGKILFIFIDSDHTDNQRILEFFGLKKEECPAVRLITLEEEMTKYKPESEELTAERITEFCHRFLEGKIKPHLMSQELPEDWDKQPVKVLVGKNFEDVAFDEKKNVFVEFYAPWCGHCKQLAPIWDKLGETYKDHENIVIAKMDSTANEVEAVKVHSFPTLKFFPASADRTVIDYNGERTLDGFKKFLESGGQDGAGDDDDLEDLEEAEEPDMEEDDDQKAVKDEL
# Hits are given with their value; i = inactive; nt = no result given; + = active, no number. Sampled rows, rich in hits. Any-hit rate of the full collection: about 1.1%.
SMILES,CAL PDZ FP-1,CAL PDZ FP-2,ERp5 block,ERAP1 HTS inh,Rin1-Abl PPI inh,PDI turbidity
O=C(NCc1cccnc1)/C(=C/c1ccc(-c2cccc(C(F)(F)F)c2)o1)NC(=O)c1ccccc1,42,i,nt,nt,i,i
COC(=O)c1ccc(NC(=O)CNc2ccccc2)cc1,43,i,i,i,i,i
CC(=O)N(C)C[C@@H]1Oc2cc(C#CC(C)(C)O)ccc2S(=O)(=O)N([C@H](C)CO)C[C@@H]1C,nt,nt,i,i,nt,nt
CC1OC(OCC2OC(Oc3c(-c4ccc(O)cc4)oc4cc(O)cc(O)c4c3=O)C(O)C(O)C2O)C(O)C(O)C1O (centres undefined),i,i,i,i,i,nt
COCCNC(=S)N(CCO)Cc1cc2cc3c(cc2[nH]c1=O)OCO3,82,nt,i,i,i,i
CCn1cc(C2=NC(CC(C)C)CO2)c2ccccc21 (centres undefined),65.4,i,i,nt,i,i
CCCCCCC(=O)Oc1cccc(C2=CC(=O)CC(C)(C)C2=O)c1,nt,nt,i,i,i,i
CC12CN3CC(C)(CN(C1)C3c1ccc3ccccc3c1O)C2=O (centres undefined),93,nt,i,i,i,i
O=C(C[C@@H]1CC[C@@H](NS(=O)(=O)c2ccc(F)cc2)[C@H](CO)O1)N1CCC(Cc2ccccc2)CC1,nt,nt,i,i,nt,nt
O=C(N=C1SC2CS(=O)(=O)CC2N1c1ccccc1)C1CC1 (centres undefined),i,i,i,i,i,i
COc1ccc(-c2[nH][nH]c(=O)c2NC(=O)c2ccccn2)cc1,nt,nt,i,nt,i,nt
COCC#Cc1cnc2c(c1)C(=O)N([C@H](C)CO)C[C@@H](C)[C@H](CN(C)C(=O)NC1CCCC1)O2,nt,nt,59,i,nt,nt
CC(C)NC(=O)N(C)C[C@H]1Oc2ncc(C3=CCCCC3)cc2C(=O)N([C@@H](C)CO)C[C@H]1C,nt,nt,i,i,nt,nt
CCOc1cc(NC(=O)c2ccco2)c(OCC)cc1NC(=O)c1cc(OC)c(OC)c(OC)c1,i,i,nt,nt,i,i
COc1cc(C(=O)NC(=S)Nc2ccc(Cl)c(C(=O)O)c2)cc(OC)c1OC,40,nt,i,i,i,i
COc1cccc2c1NC(C(=O)O)C1CC=CC21 (centres undefined),i,i,nt,nt,7.6,i
O=C(NCc1ccc2c(c1)OCO2)c1nc(Cn2cc(Br)cn2)no1,37,i,i,i,i,i
C[C@H](CO)N1C[C@H](C)[C@H](CN(C)S(=O)(=O)c2ccc(Cl)cc2)Oc2ccc(NC(=O)Nc3cccc4ccccc34)cc2C1=O,nt,nt,i,i,nt,nt
Cc1ccc(C)c(NC(=S)NCCN(C2CCCCC2)C2CCCC2)c1,65,i,i,nt,i,i
CCN(CC)S(=O)(=O)c1ccc(NC(=S)NC(=O)CC(C)C)cc1,111.9,i,i,i,i,i
CN(CC(=O)Nc1ccc(F)cc1)CC(=O)NC1CCCCC1,i,i,25.2,i,i,i
O=C(NCCC1=CCCCC1)C1CCC(=O)N(Cc2cccc(C(F)(F)F)c2)C1 (centres undefined),36,i,i,i,i,i
CC(C)C#Cc1cnc2c(c1)C(=O)N([C@@H](C)CO)C[C@@H](C)[C@H](CN(C)C(=O)c1ccccc1F)O2,nt,nt,32,i,nt,nt
Cc1noc(C)c1S(=O)(=O)Nc1ccc2c(c1)C(=O)N([C@H](C)CO)C[C@H](C)[C@H](CN(C)S(C)(=O)=O)O2,nt,nt,i,i,nt,nt
O=C(Nc1ccncc1)c1ccc(N2CCCC2=O)cc1,i,i,i,i,i,i
SMILES,CAL PDZ FP-1,CAL PDZ FP-2,ERp5 block,ERAP1 HTS inh,Rin1-Abl PPI inh,PDI turbidity
C[C@@H]1CCCCO[C@H](CN(C)C(=O)CCCN(C)C)[C@H](C)CN([C@@H](C)CO)C(=O)c2cc(NC(=O)Nc3ccccc3)ccc2O1,nt,nt,i,i,nt,nt
CCSc1nsc(NC(=O)Nc2cccc(F)c2)n1,70,i,i,i,i,i
COc1ccc(S(=O)(=O)Nc2cccc3c2O[C@H](CN(C)CC2CCCCC2)[C@H](C)CN([C@@H](C)CO)C3=O)cc1,nt,nt,i,i,nt,nt
CCOc1cc(N2CCOCC2)c(OCC)cc1NC(=O)CN1CCCC1,94,i,nt,nt,i,i
CC(=O)N(C)C[C@@H]1Oc2cc(-c3ccc(C#N)cc3)ccc2S(=O)(=O)N([C@H](C)CO)C[C@@H]1C,nt,nt,i,i,nt,nt
O=C(C[C@@H]1CC[C@H]2[C@@H](COC[C@@H](O)CN2Cc2nccs2)O1)NCc1ccc(Cl)cc1,nt,nt,i,i,nt,nt
O=c1cc(-c2ccccc2)nc(Sc2ccc([N+](=O)[O-])cc2[N+](=O)[O-])[nH]1,nt,i,i,nt,i,i
CC(C)n1cnc2c(=S)nc[nH]c21,i,i,i,i,i,i
CC(C)NC(=O)Nc1ccc2c(c1)C(=O)N([C@@H](C)CO)C[C@H](C)[C@@H](CN(C)Cc1ccncc1)OCCCC[C@@H](C)O2,nt,nt,i,nt,nt,nt
COc1ccccc1NC(=S)NNC(=O)c1ccc(Cl)cc1Cl,48.7,i,nt,nt,i,i
Cc1ccc(C)c2sc(NC(=O)C3CC3)nc12,i,i,i,i,i,nt
C=C(C)CN(CC)C(=O)CSc1ccc(S(=O)(=O)N2CCN(Cc3ccccc3)CC2)cn1,69.4,i,i,i,i,i
O=C(Nc1cccc([N+](=O)[O-])c1)c1ccc(N2CCCC2=O)cc1,68.9,i,i,i,i,i
CCCN(C)C[C@H]1Oc2cc(-c3ccc(C)cc3)ccc2S(=O)(=O)N([C@H](C)CO)C[C@@H]1C,nt,nt,i,i,nt,nt
O=C(CSc1nnc(-c2ccc(Cl)cc2Cl)n1C1CCCCC1)N1CCCC1,53,i,nt,nt,i,i
CCN(CC)c1ccc(NC(=O)C2CC(=O)N(Cc3ccccc3)C2)cc1 (centres undefined),101,i,i,i,i,i
CCCNC(=O)N1[C@@H](C#N)[C@H](c2ccccc2-c2ccccc2F)[C@@H]1CO,nt,nt,i,i,nt,nt
CC(C)CCn1c(N2CCCC2)nc2c1c(=O)[nH]c(=O)n2C,i,i,i,i,i,i
CCC(=O)N1CC2(C1)[C@@H](c1ccccc1)[C@@H](CO)N2Cc1ccccc1F,nt,nt,i,i,nt,nt
CCCC#Cc1cnc2c(c1)C(=O)N([C@@H](C)CO)C[C@H](C)[C@@H](CN(C)C(=O)NC1CCCC1)O2,nt,nt,i,i,nt,nt
CO[C@H]1CN(C)C(=O)c2ccc(NC(=O)C3CC3)cc2OC[C@H](C)N(Cc2cccnc2)C[C@@H]1C,nt,nt,i,i,nt,nt
CCn1c(SC)nnc1-c1nn(-c2ccccc2)ccc1=O,nt,i,i,103.1,i,i
Cc1cccn2c(=O)c3cc(C(=O)NCc4cccnc4)c(=N)n(CC4CCCO4)c3nc12 (centres undefined),i,i,i,86,i,i
Cc1cc(N2CCOCC2)nc(SCC(=O)c2ccccc2)n1,i,i,i,i,i,i

# Bioassay records: PubChem BioAssay, several laboratories
